ChEMBL document CHEMBL1275544, “Effect of therapeutic chemical agents in vitro and on experimental meningoencephalitis due to Naegleria fowleri” (Antimicrob Agents Chemother, 2008)
Values after ≈ are worked out from the molar mass of the structure shown. Active and inactive are the calls of the source. No cut-off for these calls is given here.

How the values were obtained:
[1] = system: Naegleria fowleri; test: Antiparasitic activity against Naegleria fowleri ATCC 30215 trophozoites infected in BALB/c mouse assessed as mouse survival at 10 mg/kg, ip administered on days 3, 7 and 11 postinfection; format: functional, ATCC30215; conditions: route intraperitoneal
Method in brief: (§1)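 Female BALB/c mice, 7 weeks old, were infected intranasally under secobarbital anaesthesia with 10^4 trophozoites grown 3 days in Nelson's medium at 37°C. Drug was dissolved in saline and given as 100 µl intraperitoneally, starting day 3; controls received saline; 20 mice per group. Deaths were recorded daily for 1 month and mean time to death computed per group. Cause of death was confirmed by brain-tissue culture.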

[2] = system: Naegleria fowleri; test: Antiparasitic activity against Naegleria fowleri ATCC 30215 trophozoites assessed as inhibition of amoeba proliferation at 0.39 ug/ml on day 2; format: functional; conditions: ATCC 30215, 48 h
Method in brief: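 Viable amoebae counted by hemacytometer with trypan blue on day 2, with light-microscope morphology. Triplicate wells, at least three repeats.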

[3] = system: Naegleria fowleri; test: Antiparasitic activity against Naegleria fowleri ATCC 30215 trophozoites at >1.56 ug/ml on day 4 by LDH release assay; format: functional
Method in brief: (§2)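 Supernatant sampled on days 2, 4, 6, mixed with CytoTox96 reagent for 30 min at room temperature, stopped, A490 read. Cytotoxicity % = (sample − spontaneous)/(maximum − spontaneous) ×100. Means ± SE of three experiments in triplicate.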

[4] = system: Naegleria fowleri; test: Antiparasitic activity against Naegleria fowleri ATCC 30215 trophozoites infected in BALB/c mouse assessed as mean time to death at 10 mg/kg, ip administered on days 3, 7 and 11 postinfection; format: functional, ATCC30215; conditions: route intraperitoneal; method in brief: as §1
[5] = system: Naegleria fowleri; test: Antiparasitic activity against Naegleria fowleri ATCC 30215 trophozoites after 2 days; format: functional; conditions: ATCC 30215, 48 h, read-out: MIC100
[6] = system: Mus musculus; test: Blood urea nitrogen level in BALB/c mouse serum at 5 mg/kg, ip; format: ADME, organism-based; parameters: dose 5 mg/kg, route intraperitoneal; conditions: in vivo
Method in brief: (§3)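 Renal toxicity check: BALB/c mice given drug i.p. at 5, 10, 20 or 50 mg/kg (saline vehicle), or saline as negative control. Blood collected once daily for 3 days. Serum blood urea nitrogen measured on a clinical chemical analyzer.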

[7] = system: Mus musculus; test: Blood urea nitrogen level in BALB/c mouse serum at 20 mg/kg, ip; format: ADME, organism-based; parameters: dose 20 mg/kg, route intraperitoneal; conditions: in vivo; method in brief: as §3
[8] = system: Naegleria fowleri; test: Antiparasitic activity against Naegleria fowleri ATCC 30215 trophozoites at 25 ug/ml on day 6 by LDH release assay; format: functional; method in brief: as §2
[9] = system: Naegleria fowleri; test: Antiparasitic activity against Naegleria fowleri ATCC 30215 trophozoites after 4 days; format: functional; conditions: ATCC 30215, 96 h, read-out: MIC100
[10] = system: Mus musculus; test: Blood urea nitrogen level in BALB/c mouse serum at 10 mg/kg, ip; format: ADME, organism-based; parameters: dose 10 mg/kg, route intraperitoneal; conditions: in vivo; method in brief: as §3
[11] = system: Naegleria fowleri; test: Antiparasitic activity against Naegleria fowleri ATCC 30215 trophozoites after 6 days; format: functional; conditions: ATCC 30215, 144 h, read-out: MIC100
[12] = system: Naegleria fowleri; test: Antiparasitic activity against Naegleria fowleri ATCC 30215 trophozoites infected in BALB/c mouse brain by histopathology analysis; format: functional, organism-based; conditions: ATCC30215
Method in brief: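 Female BALB/c mice, 7 weeks old, infected intranasally under secobarbital with 10^4 trophozoites grown 3 days in Nelson's medium at 37°C. Drugs given i.p. in saline on days 3, 7, 11. Brains of dead mice or mice surviving 1 month fixed in 10% neutral buffered formalin, paraffin-embedded, H&E-stained and examined by light microscopy. 20 mice/group.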

[13] = system: Mus musculus; test: Renal toxicity in BALB/c mouse assessed as degeneration of renal tubules at 20 mg/kg, ip by histopathological analysis; format: organism-based; parameters: dose 20 mg/kg, route intraperitoneal; conditions: in vivo
[14] = system: Naegleria fowleri; test: Antiparasitic activity against Naegleria fowleri ATCC 30215 trophozoites at 100 ug/ml on day 4 by LDH release assay; format: functional; method in brief: as §2
[15] = system: Naegleria fowleri; test: Antiparasitic activity against Naegleria fowleri ATCC 30215 trophozoites infected in BALB/c mouse assessed as mouse survival at 20 mg/kg, ip administered on days 3 and 7 postinfection; format: functional, ATCC30215; conditions: route intraperitoneal; method in brief: as §1
[16] = system: Mus musculus; test: Blood urea nitrogen level in BALB/c mouse serum at 50 mg/kg, ip; format: ADME, organism-based; parameters: dose 50 mg/kg, route intraperitoneal; conditions: in vivo; method in brief: as §3
[17] = Hepatotoxicity in BALB/c mouse hepatocytes assessed as change in cell morphology at 20 mg/kg, ip by histopathological analysis; format: toxicity, organism-based, Hepatocyte; parameters: dose 20 mg/kg, route intraperitoneal
Method in brief: (§4)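 Toxicity histology: BALB/c mice dosed i.p. at 20 mg/kg in saline. Liver and kidney fixed in 10% neutral buffered formalin, paraffin-embedded, H&E-stained, and complete cross-sections examined by light microscopy (×100, ×400) for hepatocyte and renal cortical tubule size and shape.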

[18] = system: Naegleria fowleri; test: Antiparasitic activity against Naegleria fowleri ATCC 30215 trophozoites infected in BALB/c mouse assessed as mean time to death at 20 mg/kg, ip administered on days 3, 7 and 11 postinfection; format: functional, ATCC30215; conditions: route intraperitoneal; method in brief: as §1
[19] = system: Naegleria fowleri; test: Antiparasitic activity against Naegleria fowleri ATCC 30215 trophozoites infected in BALB/c mouse assessed as mouse survival at 20 mg/kg, ip administered on days 3, 7 and 11 postinfection; format: functional, ATCC30215; conditions: route intraperitoneal; method in brief: as §1
[20] = system: Mus musculus; test: Renal toxicity in BALB/c mouse assessed as change in renal cortical tubule morphology at 20 mg/kg, ip by histopathological analysis; format: organism-based; parameters: dose 20 mg/kg, route intraperitoneal; conditions: in vivo; method in brief: as §4
[21] = system: Mus musculus; test: Renal toxicity in BALB/c mouse assessed as necrosis in kidney cortex at 20 mg/kg, ip by histopathological analysis; format: organism-based; parameters: dose 20 mg/kg, route intraperitoneal; conditions: in vivo
[22] = system: Naegleria fowleri; test: Antiparasitic activity against Naegleria fowleri ATCC 30215 trophozoites at 3.125 ug/ml on day 2 by LDH release assay; format: functional; method in brief: as §2
[23] = system: Naegleria fowleri; test: Antiparasitic activity against Naegleria fowleri ATCC 30215 trophozoites at 25 ug/ml on day 2 by LDH release assay; format: functional; method in brief: as §2
[24] = system: Naegleria fowleri; test: Antiparasitic activity against Naegleria fowleri ATCC 30215 trophozoites at 6.25 ug/ml on day 2 by LDH release assay; format: functional; method in brief: as §2
[25] = system: Naegleria fowleri; test: Antiparasitic activity against Naegleria fowleri ATCC 30215 trophozoites at 50 ug/ml on day 2 by LDH release assay; format: functional; method in brief: as §2
[26] = system: Naegleria fowleri; test: Antiparasitic activity against Naegleria fowleri ATCC 30215 trophozoites at 1.56 ug/ml on day 2 by LDH release assay; format: functional; method in brief: as §2
[27] = system: Naegleria fowleri; test: Antiparasitic activity against Naegleria fowleri ATCC 30215 trophozoites at 100 ug/ml on day 2 by LDH release assay; format: functional; method in brief: as §2
[28] = system: Naegleria fowleri; test: Antiparasitic activity against Naegleria fowleri ATCC 30215 trophozoites at 50 ug/ml on day 6 by LDH release assay; format: functional; method in brief: as §2
[29] = system: Naegleria fowleri; test: Antiparasitic activity against Naegleria fowleri ATCC 30215 trophozoites at 12.5 ug/ml on day 2 by LDH release assay; format: functional; method in brief: as §2

Compound	MIC [5] [µg/mL]	Activity [7] [mg/dL]	Activity [8] [%]	MIC [9] [µg/mL]	Activity [10] [mg/dL]	MIC [11] [µg/mL]	Activity [15] [%]	Activity [16] [mg/dL]	Activity [19] [%]	other results
C[C@@H]1[C@H](O)[C@@H](C)/C=C/C=C/C=C/C=C/C=C/C=C/C=C/[C@H](O[C@@H]2O[C@H](C)[C@@H](O)[C@H](N)[C@@H]2O)C[C@@H]2O[C@](O)(C[C@@H](O)C[C@@H](O)[C@H](O)CC[C@@H](O)C[C@@H](O)CC(=O)O[C@H]1C)C[C@H](O)[C@H]2C(=O)O [AMPHOTERICIN B]	0.78 (≈ 0.844 µM)	44.1	99.5	0.78 (≈ 0.844 µM)	38.6	0.78 (≈ 0.844 µM)				Activity [1]: 40%; inhibition at 0.39 µg/mL [2]: 100%; Activity [3]: >50%; Time [4]: 17.3 days; Activity [6]: 27.4 mg/dL
CN(C)CCCN1c2ccccc2Sc2ccc(Cl)cc21 [CHLORPROMAZINE]	12.5 (≈ 39.2 µM)	38.4	64.4	12.5 (≈ 39.2 µM)	36.3	12.5 (≈ 39.2 µM)	35	57.5	75	Activity [12]: Active; Activity [13]: Non-toxic; Activity [14]: 69.1%; Activity [17]: Non-toxic; Time [18]: 17.2 days; Activity [20]: Non-toxic; Activity [21]: Non-toxic
CCCCCCCCCCCCCCCCOP(=O)([O-])OCC[N+](C)(C)C [MILTEFOSINE]	25 (≈ 61.3 µM)	34.6		25 (≈ 61.3 µM)	29.6	25 (≈ 61.3 µM)	20	82.4	55	Activity [22]: <30%; Activity [23]: <30%; Activity [24]: <30%; Activity [25]: <30%; Activity [26]: <30%; Activity [27]: <30%; Activity [28]: 79.3%; Activity [29]: <30%
